Published values gathered from unrelated publications.
Compare with care: the assays were run in different laboratories.
Target: Muscle, skeletal receptor tyrosine-protein kinase (MUSK, Homo sapiens, UniProt O15146)
Residues used in one study (O15146 1-869): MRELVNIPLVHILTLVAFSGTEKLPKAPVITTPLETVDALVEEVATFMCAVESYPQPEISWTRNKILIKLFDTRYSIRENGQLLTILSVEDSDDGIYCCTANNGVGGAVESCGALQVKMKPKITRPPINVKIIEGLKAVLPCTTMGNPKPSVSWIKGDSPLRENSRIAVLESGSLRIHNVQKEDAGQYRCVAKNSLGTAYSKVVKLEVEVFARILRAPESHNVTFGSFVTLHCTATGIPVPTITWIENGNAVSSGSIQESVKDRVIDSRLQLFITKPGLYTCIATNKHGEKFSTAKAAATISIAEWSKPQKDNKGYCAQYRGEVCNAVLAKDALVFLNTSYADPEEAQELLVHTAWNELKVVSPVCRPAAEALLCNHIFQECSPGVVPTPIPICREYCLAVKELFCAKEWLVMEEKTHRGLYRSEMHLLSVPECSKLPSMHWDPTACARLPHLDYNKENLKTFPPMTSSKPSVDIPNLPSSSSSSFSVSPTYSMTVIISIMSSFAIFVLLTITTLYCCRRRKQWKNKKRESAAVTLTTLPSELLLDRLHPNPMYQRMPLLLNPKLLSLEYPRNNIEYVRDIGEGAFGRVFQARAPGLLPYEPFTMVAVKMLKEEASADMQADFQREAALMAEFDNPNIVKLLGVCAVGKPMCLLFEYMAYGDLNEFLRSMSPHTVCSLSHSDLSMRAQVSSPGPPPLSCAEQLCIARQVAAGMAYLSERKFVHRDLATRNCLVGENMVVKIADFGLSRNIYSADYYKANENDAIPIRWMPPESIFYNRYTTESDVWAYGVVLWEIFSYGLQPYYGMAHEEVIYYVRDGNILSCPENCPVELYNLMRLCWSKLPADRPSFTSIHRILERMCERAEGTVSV

For `CC(=O)c1c(NS(C)(=O)=O)c2cc(-c3ccc(Cl)cc3)c(-c3ccc(Cl)cc3Cl)nc2n(C)c1=O`, the remaining binding was 99% (cell-free assay; competition with immobilised ligand; 1 µM).
For `CN(c1nccc(-c2cnn3ncccc23)n1)C1CC1`, the remaining binding was 100% (binding; 1 µM).
The remaining binding of `Nc1ncc2c(n1)-c1c([nH]c3ccc(C#CC4CC4)cc13)CCCC2` is reported as 100% (binding; competition with immobilised ligand; 1 µM).
For `N[C@H]1CCN(c2nccc(-c3cnn4ncccc34)n2)C1`, the remaining binding was 100% (binding; 1 µM).
For `C[C@@H](c1ccc(-n2cnc3c(N)ncnc32)cc1)N1CCc2nn(C)c(Cc3ccccc3)c2C1=O`, the remaining binding was 68% (binding; competition with immobilised ligand; 0.1 µM).
For `COc1ncc2cc3ccccc3nc2c1C#N`, the remaining binding was 100% (cell-free assay; competition with immobilised ligand; 5 µM).
For `O=C(c1ccc(Nc2nccc(-c3cc4ccccc4s3)n2)cc1)N1CCC(N2CCCC2)CC1`, the remaining binding was 72% (binding; competition with immobilised ligand; 1 µM).
`CNC(=O)[C@@H]1CC[C@@H](n2c(-c3ccc4cnccc4c3)nc3ccc(C(=O)NCc4cccc(C(N)=O)c4)cc32)C1` has a remaining binding of 90% (binding; competition with immobilised ligand; 1 µM).
For `O=C(Nc1c[nH]nc1C(=O)NC1CCNCC1)c1cc(F)cc(F)c1`, the remaining binding was 88% (binding; competition with immobilised ligand; 1 µM).
`O=C(c1ccc(Nc2ncc(Cl)c(-c3ccc(Cl)s3)n2)cc1)N1CCC(N2CCCC2)CC1` gave a remaining binding of 57% (binding; competition with immobilised ligand; 1 µM).
With `Cc1c(NC(=O)c2cc(C(N)=O)nc3cc(F)ccc23)c(C(F)(F)F)nn1Cc1ccc(C#N)cc1` the remaining binding was 95% (cell-free assay; competition with immobilised ligand; 1 µM).
The remaining binding of `CN(CCCC(F)(F)F)c1nccc(-c2cnn3ncccc23)n1` is reported as 100% (binding; 1 µM).
The remaining binding of `N#Cc1ccc(Nc2ccc3[nH]c(=O)[nH]c3c2)c(Cl)c1` is reported as 100% (cell-free assay; competition with immobilised ligand; 1 µM).
The remaining binding of `COc1cnc(Nc2cccc(S(N)(=O)=O)c2)nc1N1CCN(c2ccccc2)CC1` is reported as 97% (binding; competition with immobilised ligand; 1 µM).
With `FC(F)(F)c1ccc2c(c1)nc(-c1cccnc1)n2C1CC1` the remaining binding was 100% (cell-free assay; competition with immobilised ligand; 1 µM).
For `COc1ccnn2ncc(-c3ccnc(N(C)C)n3)c12`, the remaining binding was 93% (binding; 1 µM).
With `CO[C@@H](C)c1c(Nc2ccc([C@@H](N(C)C(=O)C3CCS(=O)(=O)CC3)C(F)(F)F)cc2)cnc2cc(Cl)nn12` the remaining binding was 88% (cell-free assay; competition with immobilised ligand; 1 µM).
`CN(C)c1nccc(-c2cnc3ncccn23)n1` has a remaining binding of 83% (binding; 1 µM).
With `O=C1CCc2cc(Nc3cc(OC4CCOCC4)c([N+](=O)[O-])cc3Cl)ccc2N1` the remaining binding was 100% (cell-free assay; competition with immobilised ligand; 1 µM).
`O=C(NCCCN1CCOCC1)c1ccc(Nc2nccc(-c3cc4ccccc4s3)n2)cc1` gave a remaining binding of 77% (binding; competition with immobilised ligand; 1 µM).
The remaining binding of `C[C@H]1CCN(c2nccc(-c3cnn4ncccc34)n2)C1` is reported as 80% (binding; 1 µM).
For `CN([C@@H]1CCc2c(CC(=O)O)c3cc(S(C)(=O)=O)ccc3n2C1)S(=O)(=O)c1ccc(F)cc1`, the remaining binding was 100% (cell-free assay; competition with immobilised ligand; 1 µM).
